Bioassay records deposited in PubChem BioAssay by Broad Institute.
CAL PDZ FP-1: blocks peptide binding to human CAL PDZ domain. Q9HD26. purified CAL PDZ, TMR-peptide fluorescence polarization, 1 h. inhibition, % at 20 µM. 0.02% of 330,000 active. AID 504414;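 active = highest replicate inhibition of at least 40%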;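 also: plate controls were DMSO neutral control wells for no effect and unlabeled competitor peptide control wells for full effect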
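System: tagged CAL PDZ domain. Schedule: 1 h room-temperature incubation prior to read. Signal: fluorescence polarization (mP). Measure: percent inhibition from loss of millipolarization.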
ERAP1 inh: blocks human ERAP1 aminopeptidase activity. AID 652197. inhibition, % at 10.7 µM. recombinant ERAP1, Leu-AMC fluorescence, 60 min. 0.15% of 340,000 active;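 active = mean replicate inhibition of at least 30%, or all replicates individually reaching that 30% level; inactive = mean below 30% and not every replicate reaching it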;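 also: 0% = neutral control wells and 100% = L-leucinethiol positive control wells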
Target sequence (Q9NZ08 whole entry, looked up): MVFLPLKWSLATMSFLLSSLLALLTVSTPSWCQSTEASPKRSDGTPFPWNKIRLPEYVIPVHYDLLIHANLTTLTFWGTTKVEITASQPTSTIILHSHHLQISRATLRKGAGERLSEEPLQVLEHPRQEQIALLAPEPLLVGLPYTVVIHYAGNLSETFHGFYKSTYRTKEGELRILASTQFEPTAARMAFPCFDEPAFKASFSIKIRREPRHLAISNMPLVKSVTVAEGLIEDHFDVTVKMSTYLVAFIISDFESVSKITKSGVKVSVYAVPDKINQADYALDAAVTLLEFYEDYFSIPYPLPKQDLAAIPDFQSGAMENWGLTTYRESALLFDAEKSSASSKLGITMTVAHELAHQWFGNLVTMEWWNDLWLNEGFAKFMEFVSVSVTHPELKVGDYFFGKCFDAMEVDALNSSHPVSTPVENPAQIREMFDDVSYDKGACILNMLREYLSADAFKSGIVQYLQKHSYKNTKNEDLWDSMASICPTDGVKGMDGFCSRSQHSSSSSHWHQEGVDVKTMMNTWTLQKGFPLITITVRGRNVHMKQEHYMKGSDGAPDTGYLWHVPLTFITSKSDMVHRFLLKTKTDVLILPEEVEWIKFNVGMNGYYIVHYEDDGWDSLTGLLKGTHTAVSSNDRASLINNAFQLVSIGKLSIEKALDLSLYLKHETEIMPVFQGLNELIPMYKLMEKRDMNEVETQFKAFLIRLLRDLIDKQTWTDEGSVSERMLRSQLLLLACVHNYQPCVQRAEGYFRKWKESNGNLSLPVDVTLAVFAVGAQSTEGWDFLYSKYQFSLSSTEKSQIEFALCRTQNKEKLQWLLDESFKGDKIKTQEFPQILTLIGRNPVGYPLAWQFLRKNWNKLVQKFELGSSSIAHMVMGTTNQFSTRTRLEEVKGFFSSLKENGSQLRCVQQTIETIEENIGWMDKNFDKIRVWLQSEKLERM
S100A4 MyoIIA: S100A4-myosin IIA interaction inhibition | P26447 | S100A4/TAMRA-MyoIIA peptide fluorescence polarization | inhibition, % at 10.7 µM | 0.14% of 360,000 active | AID 652163;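 active = mean inhibition of at least 70% across replicates, with every replicate also reaching that level; inconclusive = mean inhibition reaches 70% but some replicates fall short; inactive = mean inhibition below 70%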
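Material: S100A4 monomer protein / Buffer or medium: 50 mM HEPES pH 7.2, 10 mM CaCl2, 100 mM KCl / Times: 5 min incubation before reading / Benchmarks: neutral control DMSO, positive control TFP / Reagent: labelled myosin peptide probe, 5 nM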
DENV2 CPE: protects cells from dengue virus 2 cytopathic effect; DENV2-infected cells, cytopathic effect rescue, plate reader; 1.7% of 350,000 active; AID 651640; CPE inhibition, % at 9.99 µM; in the data active = CPE inhibition above about 20%, passing the limit was not always enough; inconclusive = no clear call, values can overlap the other calls; tested in BHK-21 cells;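 also: 0% = median of neutral control wells and 100% = median of positive control wells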
CAL PDZ FP-2: inhibitors of human CAL PDZ peptide binding; inhibition, % at 24.9 µM; 0.92% of 300,000 active; Q9HD26; purified CAL PDZ, TMR-peptide fluorescence polarization, 1 h;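 active = mean inhibition of at least 30% with at least half of replicates also reaching 30%; inconclusive = no clear call, values can overlap the other calls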;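 also: 0% = DMSO neutral control and 100% = excess unlabeled competitor peptide PRC23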
SIRT5 inh: sirtuin-5 (human) deacylase inhibition; Q9NXA8; Purified SirT5, succinyl-peptide AMC, trypsin-coupled fluorescence; inhibition, % at 15 µM; 1.1% of 330,000 active; AID 652115; in the data active = inhibition above about 15%; inconclusive = no clear call, values can overlap the other calls
* hit, by the source's call; ? = inconclusive; . = no result shown; ! = not active in a repeat. A selection: hits, their analogues and other compounds. The true share with any hit is near 2.9%.

SMILES | CAL PDZ FP-1 | ERAP1 inh | S100A4 MyoIIA | DENV2 CPE | CAL PDZ FP-2 | SIRT5 inh
Cc1ccc(S(=O)(=O)NC(CC(C)C)C(=O)N2CCOCCOCCOCC2)cc1 (centres undefined) | -2 | 2 | -2 | -4 | 0 | 3
CCC(=O)N1C[C@H](C)[C@H](OC)CN(C)C(=O)c2cc(NC(=O)c3cnccn3)ccc2OC[C@H]1C | . | -2 | -12 | 25* | . | -1
CCOC(=O)C1(Cc2cccc(Cl)c2)CCCN(C(=O)c2ccnn2C)C1 (centres undefined) | -1 | -2 | -3 | 17 | 41* | -2
COc1ccc(C2=Nn3c(nnc3-c3ccccc3F)SC2)cc1OC1CCCC1 | -9 | -1 | -1 | 3 | -9 | 20*
Cc1noc(C)c1S(=O)(=O)Nc1ccc2c(c1)CC(=O)N([C@H](C)CO)C[C@H](C)[C@H](CN(C)Cc1ccc3c(c1)OCO3)O2 | . | 0 | 6 | 51* | . | 2
CC(C)CNC(=O)CSc1ccc(S(=O)(=O)N2CCN(C)CC2)cn1 | 0 | -6 | -2 | -4 | 39* | -1
CCC(=O)N1CCCCN2[C@H](C1)[C@H](c1ccc(C#Cc3cccnc3)cc1)[C@@H]2CO | . | 1 | -3 | 28* | . | 2
CCN1CCN(S(=O)(=O)CC2(C)C3CCC2(C)C(=O)C3Br)CC1 (centres undefined) | 0 | -2 | -12 | -3 | 41* | -2
CCCNC(=O)N1CC2(CN(C)C2)c2c([nH]c3cc(OC)ccc23)[C@@H]1CO | . | . | . | 5 | . | .
C[C@@H]1CCCCO[C@@H](CN(C)S(C)(=O)=O)[C@@H](C)CN([C@@H](C)CO)C(=O)c2cc(NC(=O)CCCN(C)C)ccc2O1 | . | 0 | -18 | ? | . | -1
COc1ccc(NC(=O)Nc2ccc3c(c2)C(=O)N([C@H](C)CO)C[C@@H](C)[C@@H](CN(C)C(=O)C2CCCCC2)OCCCC[C@@H](C)O3)cc1 | . | 0 | 1 | -5 | . | 0
O=C(Nc1ccc(Cl)cc1)c1ccc(OCC2CCCO2)cc1 (centres undefined) | 0 | -1 | 0 | -5 | 34* | -1
CCC(=O)N1C[C@@H](C)[C@H](OC)CN(C)C(=O)c2ccc(NC(=O)c3cnccn3)cc2OC[C@@H]1C | . | 0 | -21 | -10 | . | -2
COc1ccc2c3c([nH]c2c1)[C@@H](CO)N(C)CC31CCN(C(=O)c2cccnc2)CC1 | . | . | . | 11 | . | .
CC(C)NC(=O)Nc1ccc2c(c1)CC(=O)N([C@H](C)CO)C[C@H](C)[C@H](CN(C)Cc1ccc(-c3ccccc3)cc1)O2 | . | -3 | -2 | 28* | . | 4
CN(CCO)c1nc(N)c2c(N)nc3c(c2c1C#N)CC(=O)N3Cc1cccs1 | 0 | -2 | 4 | 0 | 123* | -1
Cc1c(C(=O)NNC(=O)c2csc(N3CCOCC3)n2)cccc1[N+](=O)[O-] | -1 | 1 | -4 | ? | -1 | 1
Cc1ccccc1S(=O)(=O)N1CC(=O)N2[C@H](C1)[C@H](c1ccc(C#CCC(C)C)cc1)[C@@H]2CO | . | 0 | -1 | 0 | . | 11
C[C@@H]1CN([C@@H](C)CO)C(=O)c2cc(NS(=O)(=O)c3ccccc3)ccc2O[C@@H](C)CCCCO[C@H]1CN(C)S(=O)(=O)c1ccc(Cl)cc1 | . | -4 | -5 | 3 | . | 16*
CCCN1C[C@@H](C)[C@@H](OC)CN(C)C(=O)c2ccc(NC(=O)Nc3c(C)noc3C)cc2OC[C@@H]1C | . | 0 | 4 | 4 | . | 3
COc1cc(/C=C2\C(=N)N3N=C(S(C)(=O)=O)SC3=NC2=O)ccc1OCCOc1ccccc1C | -3 | 5 | -1 | 3 | -9 | 33*
CC(=O)N1c2ccc(S(=O)(=O)N3CCC(C(=O)Nc4cc(C)ccn4)CC3)cc2CC1C (centres undefined) | -1 | -3 | -2 | 5 | 67* | -1
C[C@H](CO)N1C[C@H](C)[C@H](CN(C)Cc2ccc3c(c2)OCO3)Oc2ccc(NC(=O)c3ccncc3)cc2CC1=O | . | 1 | -2 | 11 | . | -3
CC(C)OCCCn1c(SCC(=O)N2CCc3ccccc32)nc2ccccc2c1=O | 0 | 2 | -3 | -14 | 2 | 21*
COc1ccc(/C=N/NC(=O)c2cccc(O)c2)cc1Cn1nc(C)c([N+](=O)[O-])c1C | -2 | -4 | -2 | 0 | 53* | 3
SMILES | CAL PDZ FP-1 | ERAP1 inh | S100A4 MyoIIA | DENV2 CPE | CAL PDZ FP-2 | SIRT5 inh
COc1cccc(-c2ccc3c(c2)O[C@@H](CN(C)C(=O)c2ccccc2F)[C@H](C)CN([C@@H](C)CO)S3(=O)=O)c1 | . | 1 | 10 | -2 | . | 20*
CC(C)NC(=O)N1[C@H](C(=O)N2CCC(Cc3ccccc3)CC2)[C@@H](CO)[C@@H]2Cn3c(cccc3=O)[C@@H]21 | . | 4 | 54 | 26* | . | 7
C[C@@H]1CCCCO[C@@H](CN(C)C(=O)Nc2ccc(F)cc2)[C@H](C)CN([C@H](C)CO)C(=O)c2cc(NS(=O)(=O)c3cccs3)ccc2O1 | . | 2 | -11 | -12 | . | 7
Cc1cccc(S(=O)(=O)N2CC[C@H]3[C@H](CO)Nc4ccc(C#Cc5ccc(F)cc5)cc4[C@H]32)c1 | . | 2 | -12 | 2 | . | 12
COc1cccc(S(=O)(=O)N[C@@H]2CC[C@@H](CC(=O)NCc3ccc(Cl)cc3)O[C@H]2CO)c1 | . | 1 | -5 | 10 | . | -1
Cc1ccc(C)c(N2CCN(C(=O)CCc3nc(-c4ccccc4)no3)CC2)c1 | -1 | 0 | -13 | 20* | -3 | 0
CC(C)CN(C[C@H]1N[C@H](CO)[C@@H]1c1ccccc1)C(=O)C1CCCCC1 | . | 1 | -26 | -5 | . | 22*
Cc1cc(C)n(CC(=O)c2ccc(Cl)cc2)n1 | -1 | 0 | 2 | 2 | 0 | -7
C[C@@H]1CN([C@@H](C)CO)C(=O)c2cc(NC(=O)CCCN(C)C)ccc2O[C@@H](C)CCCCO[C@@H]1CN(C)C(=O)NC1CCCCC1 | . | 0 | 11 | 1 | . | 0
O=C(c1ccncc1)N1CC2(C1)[C@H](c1ccccc1)[C@H](CO)N2Cc1ccccn1 | . | 1 | 4 | 1 | . | 4
COc1ccc(NC(=O)Nc2ccc3c(c2)OC[C@H](C)NC[C@H](C)[C@@H](OC)CN(C)C3=O)cc1 | . | -1 | 12 | 1 | . | -2
Cc1ccc(C(=O)CCC(=O)OCC(=O)Nc2ccccc2SCC#N)cc1 | -1 | -1 | -7 | -2 | -4 | -2
C=CCN1C=CC=C/C1=C1\SC(=S)N(C)C1=O | -1 | 6 | -4 | 9 | 35* | 2
COc1ccc(NC(=O)Nc2ccc3c(c2)C(=O)N([C@H](C)CO)C[C@H](C)[C@H](CN(C)Cc2ccc(Cl)c(Cl)c2)O3)cc1 | . | 1 | -57 | 7 | . | -2
Cc1cc(C)nc(SCc2cc(=O)c(OC(=O)c3cc([N+](=O)[O-])ccc3Cl)co2)n1 | 1 | . | . | . | -1 | .
O=C(c1ccccc1)c1ccc2nc(-c3ccc(NC(=O)c4ccccc4F)cc3)[nH]c2c1 | -1 | . | . | . | 0 | .
